Test results taken from ChEMBL document CHEMBL1255410, “Activity of the investigational fluoroquinolone finafloxacin against ciprofloxacin-sensitive and -resistant Acinetobacter baumannii isolates” (2010).
Values after ≈ are worked out from the molar mass of the structure shown.

How the values were obtained:
Type in all cases: functional
Acinetobacter baumannii [1] = test: Antimicrobial activity against Acinetobacter baumannii isolate 26 harboring GyrA Ser83-Leu mutation at pH 7.2
Outline: (§1)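 MIC by agar dilution on Mueller-Hinton agar under standard conditions (pH 7.2), against isolates with characterized gyrA/parC genes. Agar pH was checked after solidifying. Plates for both drugs were prepared the same day from freshly made media, and MICs were determined simultaneously with the pH 5.8 set.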

Acinetobacter baumannii [2] = test: Antimicrobial activity against Acinetobacter baumannii isolate 39 harboring GyrA Ser83-Leu mutation at pH 7.2
Outline: (§2)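 Agar dilution MIC on Mueller-Hinton agar. For the acidic condition, HCl was added to bring the agar to pH 5.8 before pouring the antibiotic plates, and the pH was checked after the agar set. The standard condition was pH 7.2. Both drugs' plates were made the same day from fresh medium, and MICs were read at the same time.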

Acinetobacter baumannii [3] = test: Antimicrobial activity against Acinetobacter baumannii isolate 53 harboring GyrA Ser83-Leu and ParC Ser80-Leu mutation at pH 7.2; outline: as §2
Acinetobacter baumannii [4] = test: Antimicrobial activity against Acinetobacter baumannii isolate 36 harboring GyrA Ser83-Leu mutation at pH 7.2; outline: as §2
Acinetobacter baumannii [5] = test: Antimicrobial activity against Acinetobacter baumannii isolate 52 harboring GyrA Ser83-Leu and ParC Ser80-Leu mutation at pH 7.2; outline: as §2
Acinetobacter baumannii [6] = test: Antimicrobial activity against Acinetobacter baumannii isolate 21 harboring GyrA Ser83-Leu mutation at pH 7.2; outline: as §1
Acinetobacter baumannii [7] = test: Antimicrobial activity against Acinetobacter baumannii isolate 59 harboring GyrA Ser83-Leu and ParC Glu84-Lys mutation at pH 5.8
Outline: (§3)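 Agar dilution MIC on Mueller-Hinton agar acidified to pH 5.8 with HCl before the antibiotic-containing plates were poured. Agar pH was checked after solidifying. Plates were made the same day from fresh medium. Both fluoroquinolones were tested simultaneously against A. baumannii isolates with characterized gyrA/parC genes. MICs are in μg/ml.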

Acinetobacter baumannii [8] = test: Antimicrobial activity against Acinetobacter baumannii isolate 37 harboring GyrA Ser83-Leu mutation at pH 7.2; outline: as §2
Acinetobacter baumannii [9] = test: Antimicrobial activity against Acinetobacter baumannii isolate 33 harboring GyrA Ser83-Leu mutation at pH 7.2; outline: as §2
Acinetobacter baumannii [10] = test: Antimicrobial activity against Acinetobacter baumannii isolate 18 at pH 5.8
Outline: (§4)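 MIC by agar dilution on Mueller-Hinton agar acidified to pH 5.8 with HCl before antibiotic-containing plates were poured. Agar pH was rechecked once the agar had solidified. Isolates had characterized gyrA/parC genes. Plates for both drugs were made the same day from fresh media, and MICs were read in parallel with the standard-pH set.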

Acinetobacter baumannii [11] = test: Antimicrobial activity against Acinetobacter baumannii isolate 31 harboring GyrA Ser83-Leu mutation at pH 7.2; outline: as §1
Acinetobacter baumannii [12] = test: Antimicrobial activity against Acinetobacter baumannii isolate 46 harboring GyrA Ser83-Leu and ParC Ser80-Leu mutation at pH 5.8; outline: as §2
Acinetobacter baumannii [13] = test: Antimicrobial activity against Acinetobacter baumannii isolate 47 harboring GyrA Ser83-Leu and ParC Ser80-Phe mutation at pH 5.8; outline: as §2
Acinetobacter baumannii [14] = test: Antimicrobial activity against Acinetobacter baumannii isolate 28 harboring GyrA Ser83-Leu mutation at pH 5.8; outline: as §4
Acinetobacter baumannii [15] = test: Antimicrobial activity against Acinetobacter baumannii isolate 56 harboring GyrA Ser83-Leu and ParC Ser80-Leu mutation at pH 7.2
Outline: (§5)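 Agar dilution MIC on Mueller-Hinton agar under standard conditions (pH 7.2). Antibiotic-containing plates were made the same day from freshly prepared medium. Agar pH was checked after solidifying. Both fluoroquinolones were tested simultaneously against A. baumannii isolates with characterized gyrA/parC genes. MICs are in μg/ml.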

Acinetobacter baumannii [16] = test: Antimicrobial activity against Acinetobacter baumannii isolate 62 harboring GyrA Ser83-Leu and ParC Ser80-Leu mutation at pH 5.8; outline: as §3
Acinetobacter baumannii [17] = test: Antimicrobial activity against Acinetobacter baumannii isolate 3 at pH 7.2; outline: as §1
Acinetobacter baumannii [18] = test: Antimicrobial activity against Acinetobacter baumannii isolate 48 harboring GyrA Ser83-Leu and ParC Ser80-Leu mutation at pH 7.2; outline: as §2
Acinetobacter baumannii [19] = test: Antimicrobial activity against Acinetobacter baumannii isolate 7 at pH 5.8; outline: as §3
Acinetobacter baumannii [20] = test: Antimicrobial activity against Acinetobacter baumannii isolate 50 harboring GyrA Ser83-Leu and ParC Ser80-Leu mutation at pH 5.8; outline: as §2
Acinetobacter baumannii [21] = test: Antimicrobial activity against Acinetobacter baumannii isolate 1 at pH 5.8; outline: as §4
Acinetobacter baumannii [22] = test: Antimicrobial activity against Acinetobacter baumannii isolate 41 harboring GyrA Ser83-Leu mutation at pH 5.8; outline: as §2
Acinetobacter baumannii [23] = test: Antimicrobial activity against Acinetobacter baumannii isolate 65 harboring GyrA Ser83-Leu and ParC Ser80-Leu mutation at pH 7.2; outline: as §5
Acinetobacter baumannii [24] = test: Antimicrobial activity against Acinetobacter baumannii isolate 28 harboring GyrA Ser83-Leu mutation at pH 7.2; outline: as §1
Acinetobacter baumannii [25] = test: Antimicrobial activity against Acinetobacter baumannii isolate 19 harboring GyrA Ser83-Leu mutation at pH 7.2; outline: as §1
Acinetobacter baumannii [26] = test: Antimicrobial activity against Acinetobacter baumannii isolate 35 harboring GyrA Ser83-Leu mutation at pH 7.2; outline: as §2
Acinetobacter baumannii [27] = test: Antimicrobial activity against Acinetobacter baumannii isolate 63 harboring GyrA Ser83-Leu and ParC Glu84-Lys mutation at pH 5.8; outline: as §3
Acinetobacter baumannii [28] = test: Antimicrobial activity against Acinetobacter baumannii isolate 23 harboring GyrA Glu87-Gly mutation at pH 5.8; outline: as §4
Acinetobacter baumannii [29] = test: Antimicrobial activity against Acinetobacter baumannii isolate 38 harboring GyrA Ser83-Leu mutation at pH 5.8; outline: as §2
Acinetobacter baumannii [30] = test: Antimicrobial activity against Acinetobacter baumannii isolate 66 harboring GyrA Ser83-Leu mutation at pH 5.8; outline: as §3
Acinetobacter baumannii [31] = test: Antimicrobial activity against Acinetobacter baumannii isolate 62 harboring GyrA Ser83-Leu and ParC Ser80-Leu mutation at pH 7.2; outline: as §5
Acinetobacter baumannii [32] = test: Antimicrobial activity against Acinetobacter baumannii isolate 9 at pH 5.8; outline: as §3
Acinetobacter baumannii [33] = test: Antimicrobial activity against Acinetobacter baumannii isolate 40 harboring GyrA Ser83-Leu mutation at pH 5.8; outline: as §2
Acinetobacter baumannii [34] = test: Antimicrobial activity against Acinetobacter baumannii isolate 31 harboring GyrA Ser83-Leu mutation at pH 5.8; outline: as §4
Acinetobacter baumannii [35] = test: Antimicrobial activity against Acinetobacter baumannii isolate 34 harboring GyrA Ser83-Leu mutation at pH 7.2; outline: as §2
Acinetobacter baumannii [36] = test: Antimicrobial activity against Acinetobacter baumannii isolate 54 harboring GyrA Ser83-Leu and ParC Ser80-Leu mutation at pH 5.8; outline: as §2
Acinetobacter baumannii [37] = test: Antimicrobial activity against Acinetobacter baumannii isolate 5 at pH 5.8; outline: as §2
Acinetobacter baumannii [38] = test: Antimicrobial activity against Acinetobacter baumannii isolate 55 harboring GyrA Ser83-Leu and ParC Ser80-Leu mutation at pH 7.2; outline: as §5
Acinetobacter baumannii [39] = test: Antimicrobial activity against Acinetobacter baumannii isolate 58 harboring GyrA Ser83-Leu and ParC Ser80-Leu mutation at pH 5.8; outline: as §3
Acinetobacter baumannii [40] = test: Antimicrobial activity against Acinetobacter baumannii isolate 51 harboring GyrA Ser83-Leu and ParC Ser80-Leu mutation at pH 7.2; outline: as §2

SMILES | MIC (Acinetobacter baumannii [1]) [µg/mL] | MIC (Acinetobacter baumannii [2]) [µg/mL] | MIC (Acinetobacter baumannii [3]) [µg/mL] | MIC (Acinetobacter baumannii [4]) [µg/mL] | MIC (Acinetobacter baumannii [5]) [µg/mL] | MIC (Acinetobacter baumannii [6]) [µg/mL] | MIC (Acinetobacter baumannii [7]) [µg/mL] | MIC (Acinetobacter baumannii [8]) [µg/mL] | MIC (Acinetobacter baumannii [9]) [µg/mL] | MIC (Acinetobacter baumannii [10]) [µg/mL] | MIC (Acinetobacter baumannii [11]) [µg/mL] | MIC (Acinetobacter baumannii [12]) [µg/mL] | MIC (Acinetobacter baumannii [13]) [µg/mL] | MIC (Acinetobacter baumannii [14]) [µg/mL] | MIC (Acinetobacter baumannii [15]) [µg/mL] | MIC (Acinetobacter baumannii [16]) [µg/mL] | MIC (Acinetobacter baumannii [17]) [µg/mL] | MIC (Acinetobacter baumannii [18]) [µg/mL] | MIC (Acinetobacter baumannii [19]) [µg/mL] | MIC (Acinetobacter baumannii [20]) [µg/mL] | further results
O=C(O)c1cn(C2CC2)c2cc(N3CCNCC3)c(F)cc2c1=O [CIPROFLOXACIN] | 4 (≈ 12.1 µM) | 16 (≈ 48.3 µM) | 128 (≈ 386 µM) | 16 (≈ 48.3 µM) | 128 (≈ 386 µM) | 4 (≈ 12.1 µM) | > 128 | 16 (≈ 48.3 µM) | 8 (≈ 24.1 µM) | 8 (≈ 24.1 µM) | 8 (≈ 24.1 µM) | > 128 | > 128 | 32 (≈ 96.6 µM) | 128 (≈ 386 µM) | > 128 | 0.12 (≈ 0.362 µM) | 128 (≈ 386 µM) | 2 (≈ 6.04 µM) | > 128 | MIC (Acinetobacter baumannii [21]): 2 µg/mL (≈ 6.04 µM); MIC (Acinetobacter baumannii [22]): > 128 µg/mL; MIC (Acinetobacter baumannii [23]): > 128 µg/mL; MIC (Acinetobacter baumannii [24]): 4 µg/mL (≈ 12.1 µM); MIC (Acinetobacter baumannii [25]): 1 µg/mL (≈ 3.02 µM); MIC (Acinetobacter baumannii [26]): 8 µg/mL (≈ 24.1 µM); MIC (Acinetobacter baumannii [27]): > 128 µg/mL; MIC (Acinetobacter baumannii [28]): 32 µg/mL (≈ 96.6 µM); MIC (Acinetobacter baumannii [29]): 128 µg/mL (≈ 386 µM); MIC (Acinetobacter baumannii [30]): 128 µg/mL (≈ 386 µM); MIC (Acinetobacter baumannii [31]): 128 µg/mL (≈ 386 µM); MIC (Acinetobacter baumannii [32]): 2 µg/mL (≈ 6.04 µM); MIC (Acinetobacter baumannii [33]): > 128 µg/mL; MIC (Acinetobacter baumannii [34]): 32 µg/mL (≈ 96.6 µM); MIC (Acinetobacter baumannii [35]): 8 µg/mL (≈ 24.1 µM); MIC (Acinetobacter baumannii [36]): > 128 µg/mL; MIC (Acinetobacter baumannii [37]): 2 µg/mL (≈ 6.04 µM); MIC (Acinetobacter baumannii [38]): 128 µg/mL (≈ 386 µM); MIC (Acinetobacter baumannii [39]): > 128 µg/mL; MIC (Acinetobacter baumannii [40]): 128 µg/mL (≈ 386 µM)
N#Cc1c(N2C[C@@H]3NCCO[C@H]3C2)c(F)cc2c(=O)c(C(=O)O)cn(C3CC3)c12 [FINAFLOXACIN] | 16 (≈ 40.2 µM) | 16 (≈ 40.2 µM) | 32 (≈ 80.3 µM) | 16 (≈ 40.2 µM) | 32 (≈ 80.3 µM) | 1 (≈ 2.51 µM) | 8 (≈ 20.1 µM) | 16 (≈ 40.2 µM) | 16 (≈ 40.2 µM) | 0.12 (≈ 0.301 µM) | 16 (≈ 40.2 µM) | 2 (≈ 5.02 µM) | 4 (≈ 10 µM) | 1 (≈ 2.51 µM) | 32 (≈ 80.3 µM) | 8 (≈ 20.1 µM) | 0.12 (≈ 0.301 µM) | 16 (≈ 40.2 µM) | 0.06 (≈ 0.151 µM) | 4 (≈ 10 µM) | MIC (Acinetobacter baumannii [21]): 0.06 µg/mL (≈ 0.151 µM); MIC (Acinetobacter baumannii [22]): 2 µg/mL (≈ 5.02 µM); MIC (Acinetobacter baumannii [23]): 64 µg/mL (≈ 161 µM); MIC (Acinetobacter baumannii [24]): 16 µg/mL (≈ 40.2 µM); MIC (Acinetobacter baumannii [25]): 0.5 µg/mL (≈ 1.26 µM); MIC (Acinetobacter baumannii [26]): 16 µg/mL (≈ 40.2 µM); MIC (Acinetobacter baumannii [27]): 2 µg/mL (≈ 5.02 µM); MIC (Acinetobacter baumannii [28]): 1 µg/mL (≈ 2.51 µM); MIC (Acinetobacter baumannii [29]): 2 µg/mL (≈ 5.02 µM); MIC (Acinetobacter baumannii [30]): 2 µg/mL (≈ 5.02 µM); MIC (Acinetobacter baumannii [31]): 64 µg/mL (≈ 161 µM); MIC (Acinetobacter baumannii [32]): 0.12 µg/mL (≈ 0.301 µM); MIC (Acinetobacter baumannii [33]): 2 µg/mL (≈ 5.02 µM); MIC (Acinetobacter baumannii [34]): 1 µg/mL (≈ 2.51 µM); MIC (Acinetobacter baumannii [35]): 16 µg/mL (≈ 40.2 µM); MIC (Acinetobacter baumannii [36]): 4 µg/mL (≈ 10 µM); MIC (Acinetobacter baumannii [37]): 0.06 µg/mL (≈ 0.151 µM); MIC (Acinetobacter baumannii [38]): 32 µg/mL (≈ 80.3 µM); MIC (Acinetobacter baumannii [39]): 4 µg/mL (≈ 10 µM); MIC (Acinetobacter baumannii [40]): 32 µg/mL (≈ 80.3 µM)
